Screens deposited in PubChem by several laboratories.
zfTRPN1 agonist = zebrafish TRPN1 channel agonists, primary screen, cell-based, HEK293, calcium fluorescence; transient receptor potential cation channel N1 (TRPN1/NompC), Danio rerio; 0.18% of 220,000 active; AID 1424, 2008; HEK293 zebrafish TRPN1-YFP, Fluo-8 calcium fluorescence; 100% = response to 87 µM carbachol; activation, % at 3 µM;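 active = activation above its plate's cutoff, the mean activation of test wells on that plate plus 3 SD, cut at about 19% in these data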
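Material – zebrafish TRPN1-YFP in HEK293 cells · Doses – 3 µM single point · Schedule – dye 1 h 37 °C plus 30 min RT · Signal – Fluo-8 calcium fluorescence, excitation 470-495 nm, emission 515-575 nm · Read-out – % activation versus carbachol response · Control set – carbachol high, DMSO low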
CRFBP-R2 block = antagonists of CRF-BP/CRF-R2 complex, primary screen, cell-based, HEK293, calcium dye fluorescence, uHTS | CRF-induced calcium fluorescence | inhibition, % at 11.8 µM | 0.59% of 350,000 active;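 active = inhibition of the ligand-induced calcium signal above about 50% at the single tested concentration, limit read from the data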
TRPML3 agonist = human TRPML3 channel agonists, primary screen, cell-based, HEK293 TRPML3-YFP, Fluo-8 calcium fluorescence, 3 µM; Mucolipin-3 (Homo sapiens), Q8TDD5; 100% = the carbachol control signal; activation, % at 3 µM; 0.29% of 220,000 active;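 active = activation above its plate's cutoff, the mean activation of the plate's test wells plus 3 SD, cut at about 12% in these data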
Target sequence (Q8TDD5 whole entry, looked up): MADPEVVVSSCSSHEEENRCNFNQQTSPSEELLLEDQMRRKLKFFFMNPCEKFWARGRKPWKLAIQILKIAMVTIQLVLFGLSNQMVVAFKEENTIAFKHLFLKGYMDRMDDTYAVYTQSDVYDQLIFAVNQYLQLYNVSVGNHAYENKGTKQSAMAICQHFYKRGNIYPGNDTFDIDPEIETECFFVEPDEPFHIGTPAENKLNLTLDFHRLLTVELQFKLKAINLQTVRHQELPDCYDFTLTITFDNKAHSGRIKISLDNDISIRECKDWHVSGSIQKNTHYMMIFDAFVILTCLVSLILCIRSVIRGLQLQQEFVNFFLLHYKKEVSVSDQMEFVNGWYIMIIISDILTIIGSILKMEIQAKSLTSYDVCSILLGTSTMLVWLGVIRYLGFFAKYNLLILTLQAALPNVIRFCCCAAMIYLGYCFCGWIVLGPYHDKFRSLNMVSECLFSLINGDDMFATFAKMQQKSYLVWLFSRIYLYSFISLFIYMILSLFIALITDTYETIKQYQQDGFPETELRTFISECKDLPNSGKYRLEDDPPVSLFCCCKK
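Material: TRPML3-YFP stable HEK293 cells | Dosing: One concentration, 3 µM nominal, 0.3% DMSO | Timing: 125 s total fluorescence read per well | Technique: Fluo-8 calcium dye fluorescence, ex 470-495, em 515-575 nm | Measure: Percent activation from peak-to-basal fluorescence ratio, scaled between DMSO and carbachol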
IMP-1 inh = IMP-1 metallo-beta-lactamase inhibitors, primary screen, biochemical, epi-absorbance readout, Pseudomonas aeruginosa enzyme | metallo-beta-lactamase IMP-1 (Pseudomonas aeruginosa) | purified IMP-1, nitrocefin hydrolysis, epi-absorbance fluorescence | inhibition, % at 5.6 µM | 0.45% of 290,000 active;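 active = inhibition above the mean plus 3 SD of all compounds in the same screening run, cut at about 4.5% in these data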
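Material – recombinant IMP-1 enzyme, purified · Amount – IMP-1 0.2 nM before substrate addition · Medium – HEPES buffer pH 7.1 with ZnSO4 and Brij 35 · Timing – 25 °C, 15 min preincubation, 25 min reaction · Measured by – plate fluorescence quenching by hydrolysis product, ex 480/em 530 nm · Read-out – percent enzyme inhibition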
VIM-2 inh = VIM-2 metallo-beta-lactamase inhibitors, primary screen, biochemical, epi-absorbance readout, Pseudomonas aeruginosa enzyme; inhibition, % at 5.6 µM; purified VIM-2, nitrocefin hydrolysis, epi-absorbance fluorescence; 0.89% of 290,000 active; AID 1527, 2009;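 active = inhibition above the mean of all tested compounds plus 3 SD, cutoff set per screening run, cut at about 7.5% in these data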;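 note: red hydrolysis product quenches plate fluorescence so inhibitors raise well fluorescence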
CRFBP-R2 agonist = agonists of CRF-BP/CRF-R2 complex, primary screen, cell-based, HEK293, calcium dye fluorescence, uHTS; 0.46% of 350,000 active; calcium dye fluorescence (FLIPR); percent of saturating CRF peptide response; CRF-binding protein / CRF receptor 2 complex (human); activation, % at 13.2 µM;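 active = activation of at least 50%, plus an integration ratio under a set limit after plate pattern correction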
Numbers stand for hits; n = inactive; x = no result given. Most compounds without a hit are left out; they make up all but 2.1% or so of the library.

SMILES	zfTRPN1 agonist	CRFBP-R2 block	TRPML3 agonist	IMP-1 inh	VIM-2 inh	CRFBP-R2 agonist
CN(C)C1=NCCN1CCc1ccccc1	x	n	x	x	x	n
CCOC(=O)c1ccc(Cl)c(NC(=O)c2ccc(-c3ccccc3)cc2)c1	n	n	n	n	n	n
CC1(C)OC2COC(c3[nH]nc4c(=O)[nH]c(=O)[nH]c34)C2O1 (centres undefined)	x	n	x	x	x	n
c1ccc(SCCc2ccncc2)cc1	n	n	n	n	n	n
CCOC(=O)c1c(-c2cccs2)csc1NC(=O)CC(C)C	n	n	n	n	n	n
Cc1ccccc1C(=O)N1CCN(C(c2ccccc2)c2ccccc2)CC1	n	n	n	32.8	n	n
Cc1ccc(-n2[nH]c(C)c(/C=N/Nc3ccc([N+](=O)[O-])cc3[N+](=O)[O-])c2=O)cc1C	n	85	n	n	n	n
O=C(CCc1nnc2ccc(NCc3ccco3)nn12)Nc1ccc(F)cc1F	x	n	x	n	n	n
Cc1cccc(C)c1NC(=S)Nc1ccc(F)cc1	n	60	n	n	n	n
Cc1ccc(S(=O)(=O)N(C)c2nc3ccccc3[nH]c2=S)cc1	n	n	n	8.7	n	n
COc1cc(/C=C(\C#N)c2nc3ccccc3s2)cc([N+](=O)[O-])c1O	n	61	n	n	n	n
CCCc1nc2sc3ccccc3c(=O)c2c(=O)n1Cc1ccco1	n	n	n	n	n	55
CCCCn1c(N)c(N(CC(C)C)C(=O)Cc2ccc(S(=O)(=O)N3CCOCC3)s2)c(=O)[nH]c1=O	x	n	x	x	x	54
Cc1cccn2c(=O)c3cc(C(=O)N4CCOCC4)n(C)c3nc12	x	n	x	n	8.2	n
O=C(C[n+]1ccccc1)N/N=C/c1ccccc1C(F)(F)F	x	n	x	n	n	n
COC(=O)C(F)(F)Sc1c(C)[nH]c2ccccc12	n	51.8	n	n	n	n
Cc1ccccc1C(=O)NCC(=O)OC1CCCCC1=O (centres undefined)	x	68	x	x	x	n
O=C(O)c1ccccc1-c1ccc(/C=c2\sc3nc4cc(Br)cnc4n3c2=O)o1	n	n	n	n	n	157
O=C(NN1C(=O)C2C3C=CC(C3)C2C1=O)c1ccncc1 (centres undefined)	n	n	n	n	n	n
Cc1nc2c(s1)sc1ccccc12	n	50.6	n	n	n	n
CCOC(=O)c1cnc2c(cnn2C)c1NCCCN(C)C	n	n	n	n	8.4	n
COc1ccc(Cl)cc1C(=O)OCC(=O)NC(=O)c1cccn1C	n	n	n	n	11.3	n
Cc1ccc2nc(N3CCN(C(=O)c4ccco4)CC3)c3nncn3c2c1	x	n	x	n	n	n
O=C(NCc1ccc(OC(F)(F)F)cc1)c1cccc2c1C(=O)c1ccc(N3CCCCC3)cc1S2(=O)=O	x	n	x	x	x	68
Cc1ccc2c(c1)N(CCC(=O)NC1CCCCC1)C(=O)CO2	x	n	x	n	n	n
SMILES	zfTRPN1 agonist	CRFBP-R2 block	TRPML3 agonist	IMP-1 inh	VIM-2 inh	CRFBP-R2 agonist
COc1ccc(NC(=O)c2oc3ccccc3c2NC(=O)C2CCCO2)cc1OC (centres undefined)	n	n	n	n	n	n
CCOC(=O)c1cc(-c2ccncc2)nc2c1c(C)nn2C	n	n	n	n	8.2	n
Cc1ccccc1-n1c(SCC(=O)N2CCOCC2)nc(O)c(Cc2ccccc2)c1=O	x	n	x	5.2	n	n
Cc1cccn2c(=O)c3cc(C(=O)NCC4CCCO4)c(=N)n(CC4CCCO4)c3nc12 (centres undefined)	x	n	x	n	n	n
Cc1cccc(C)c1N1CCN(CCn2c(=S)[nH]c3ccccc3c2=O)CC1	x	n	x	n	n	n
Cc1ccc(C(=O)O)cc1-c1ccc(C=C2C(=O)c3ccccc3C2=O)o1	n	n	n	n	n	75
O=C(Nc1ccc(Br)cc1)c1cc(-c2cccs2)on1	x	n	x	11	n	n
O=C(Nc1cccc([N+](=O)[O-])c1)c1cccc(C(=O)Nc2cccc([N+](=O)[O-])c2)c1	n	n	n	8.7	n	n
Cc1ccc(N/C(CSC(N)=O)=N\S(=O)(=O)c2ccc(C)cc2)cc1	n	n	n	5.0	n	n
Cc1noc(NS(=O)(=O)c2ccc(NS(=O)(=O)c3ccc(C(C)(C)C)cc3)cc2)c1C	x	n	x	x	x	n
O=c1c2cc(Br)ccc2nc(-c2cccc(C(F)(F)F)c2)n1O	n	n	n	n	n	148
Cc1cccc(OCc2nnc(SCC(=O)c3c(N)n(C4CC4)c(=O)[nH]c3=O)o2)c1	x	n	x	x	x	n
CCOc1ccc(C2C=C(c3ccc(C)cc3)Nc3nnnn32)cc1 (centres undefined)	n	n	n	n	n	69
O=c1c(Cl)c2oc3ccccc3nc-2c2ccccc12	n	n	n	n	n	207
CCN(CC)C(=O)c1oc2ccc(S(=O)(=O)N3CCCCCC3)cc2c1C	n	n	n	n	n	n
O=C(O)c1cc(NN=C2c3ccccc3-c3ccccc32)ccc1Cl	x	50.3	x	n	n	n
Nc1c(C(=O)N2CCOCC2)sc2nc3c(cc12)CCCC3	x	n	x	n	n	n
CCC(C(=O)NCCCN1CCCC1=O)n1c2ccccc2c2nc(=O)cc(C)n21 (centres undefined)	x	n	x	n	n	n
COc1cc(NC(=O)c2cc3c(Cl)nc4ccccc4c3s2)cc(OC)c1OC	n	n	n	n	n	n
Nc1cccc2c1C(=O)N(CCOc1ccccc1F)C2=O	x	n	x	6.8	n	n
COc1ccc(N2CCN(C(=O)NCc3cccc(OC)c3)CC2)cc1	x	n	x	n	n	n
O=C1OCC(c2ccccc2)=C1c1ccc(S(=O)(=O)N2CCOCC2)s1	n	n	n	44	n	n
Cn1c(=O)c2c(SCC(=O)N3CCCCC3)nc(-c3ccccc3F)nc2n(C)c1=O	x	n	x	n	n	n
O=C(Nc1ccc(Cl)cc1)OCc1cn(-c2ccc(Cl)cc2)nn1	n	n	n	n	n	n
CCOC(=O)N1CCN(C(=O)c2cc(COc3c(F)cccc3F)on2)CC1	x	n	x	n	n	n
Cc1onc(-c2ccccc2)c1-c1ccnn1S(=O)(=O)c1ccc(Cl)cc1	n	n	n	n	n	n
CN(Cc1ccncn1)C(=O)C1CCC(=O)N(Cc2cccc(C(F)(F)F)c2)C1 (centres undefined)	x	n	x	n	n	n
Cc1c(-c2ccc(Cl)cc2)[n+](=O)c2c(n1[O-])CCCC2	n	n	n	n	n	n
Cc1ccc(C)c(S(=O)(=O)Nc2ccc3oc(C)c(C(=O)O)c3c2)c1	x	n	x	6.0	n	n
